Laboratory results: ChEMBL document CHEMBL4316599, “Synthesis, in vitro and in vivo biological evaluation of substituted 3-(5-imidazo[2,1-b]thiazolylmethylene)-2-indolinones as new potent anticancer agents” (Eur J Med Chem, 2019)
Activity calls are given as the source filed them. No cut-off for these calls is given here.

Legend:
HT-29 [1] = assay: Cell cycle arrest in human HT-29 cells assessed as accumulation of cells at G2/M phase after 24 hrs by propidium iodide staining-based flow cytometric analysis; assay type: functional
Summary of the method: (§1)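 Cells exposed to a range of concentrations for 24 h (HeLa at 5×10^5 cells), then fixed in ice-cold 70% ethanol. Lysis buffer with RNase A and 0.1% Triton X-100 was applied before PI staining. DNA content was read by flow cytometry and G1/S/G2/M fractions taken from DNA histograms. Mean ± SEM of two independent experiments.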

K562 [2] = assay: Cell cycle arrest in human K562 cells assessed as mitotic index at 10 times IC50 by Giemsa staining-based assay (reference value: 3%); assay type: functional
HeLa [3] = assay: Cell cycle arrest in human HeLa cells assessed as accumulation of cells at G2/M phase after 24 hrs by propidium iodide staining-based flow cytometric analysis; assay type: functional; summary of the method: as §1
Tubulin (Bos taurus) [4] = target: T1, Tubulin (Bos taurus) (UniProt Q6B856+Q862L2+Q862F3); assay: Inhibition of [3H]colchicine binding to bovine brain tubulin at 5 uM after 20 mins relative to control
Summary of the method: (§2)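 Reaction mixtures held 1 μM tubulin, 5 μM [³H]colchicine and test compound at 5 or 50 μM. Read-out was percent inhibition of colchicine binding.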

Prostatic carcinoma cell = assay: Cytotoxicity against human prostate cancer cells after 48 hrs by SRB assay; assay type: functional
Summary of the method: (§3)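 NCI-60 screen: single-dose pass at 10^-5 M, then a five-concentration assay from 10^-9 to 10^-4 M (highest 100 μM). Exposure was 48 h under standard NCI protocols. GI50, TGI and LC50 were derived per cell line and averaged by subpanel. Repeated tests are the mean of two experiments.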

Breast carcinoma cell = assay: Cytotoxicity against human breast cancer cells after 48 hrs by SRB assay; assay type: functional; summary of the method: as §3
HT-29 [5] = assay: Cell cycle arrest in human HT-29 cells assessed as reduction in accumulation of cells at G1 phase up to 1000 nM after 24 hrs by propidium iodide staining-based flow cytometric analysis; assay type: functional; summary of the method: as §1
K562 [6] = assay: Cell cycle arrest in human K562 cells assessed as mitotic index at 5 times IC50 by Giemsa staining-based assay (reference value: 3%); assay type: functional
HeLa [7] = assay: Cell cycle arrest in human HeLa cells assessed as reduction in accumulation of cells at S phase up to 1000 nM after 24 hrs by propidium iodide staining-based flow cytometric analysis; assay type: functional; summary of the method: as §1
HeLa [8] = assay: Induction of apoptosis in human HeLa cells assessed as decrease in Mcl-1 levels at 50 to 250 nM after 24 hrs by Western blot analysis; assay type: functional, cell-based
Summary of the method: (§4)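 HeLa cells treated 24 h, washed in ice-cold PBS and lysed on ice 30 min. Lysates were spun at 15000 x g, 4 °C. 10 µg protein run on SDS-PAGE and blotted to PVDF. Blots were blocked in 5% BSA overnight at 4 °C and probed 2 h at room temperature. Detection by HRP-secondary and ECL, with bands normalized to β-actin as fold of untreated. Three independent experiments, one-way ANOVA/Dunnett.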

[9] = Cytotoxicity against human COLON cells after 48 hrs by SRB assay; assay type: functional; details: for CC50: read-out: LC50 (the source's name); summary of the method: as §3
Ovarian carcinoma cell = assay: Cytotoxicity against human ovarian cancer cells after 48 hrs by SRB assay; assay type: functional; summary of the method: as §3
Tubulin (Bos taurus) [10] = target: T1, Tubulin (Bos taurus); assay: Inhibition of [3H]colchicine binding to bovine brain tubulin at 50 uM after 20 mins relative to control; summary of the method: as §2
A549 [11] = assay: Cell cycle arrest in human A549 cells assessed as accumulation of cells at G2/M phase after 24 hrs by propidium iodide staining-based flow cytometric analysis; assay type: functional; summary of the method: as §1
HeLa [12] = assay: Induction of ROS generation in human HeLa cells at 250 nM after 12 to 24 hrs by H2-DCFDA staining-based assay; assay type: functional, cell-based
Summary of the method: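 HeLa cells treated 6, 12, 24 or 48 h, then loaded with H2-DCFDA and analysed by flow cytometry for ROS. Mean ± SEM of three independent experiments, compared against control.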

K562 [13] = assay: Cell cycle arrest in human K562 cells assessed as mitotic index at IC50 by Giemsa staining-based assay (reference value: 3%); assay type: functional
Melanoma cell line = assay: Cytotoxicity against human melanoma cells after 48 hrs by SRB assay; assay type: functional; details: for CC50: read-out: LC50 (the source's name); summary of the method: as §3
K562 [14] = assay: Cytotoxicity against human K562 cells after 48 hrs by SRB assay; assay type: functional, cell-based
HeLa [15] = assay: Cell cycle arrest in human HeLa cells assessed as decrease in p-cdc25c expression at 50 to 250 nM after 24 hrs by Western blot analysis; assay type: functional, cell-based; summary of the method: as §4
A549 [16] = assay: Induction of apoptosis in human A549 cells at 100 nM after 24 to 48 hrs by Annexin V-FITC/propidium iodide staining-based flow cytometric analysis; assay type: functional, cell-based
Summary of the method: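 A549 cells treated 24 or 48 h at 12.5–100 nM, then double-stained with annexin-V-FITC and PI. Phosphatidylserine exposure was read by flow cytometry. Mean ± SEM of three independent experiments.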

HT-29 [17] = assay: Cell cycle arrest in human HT-29 cells assessed as reduction in accumulation of cells at S phase up to 1000 nM after 24 hrs by propidium iodide staining-based flow cytometric analysis; assay type: functional; summary of the method: as §1
Tubulin = Tubulin (Bos taurus, UniProt Q6B856+Q862L2+Q862F3); assay: Inhibition of bovine brain tubulin polymerization after 20 mins by spectrophotometric analysis
Summary of the method: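 Bovine brain tubulin (10 μM) in glutamate buffer preincubated with varying compound levels at 30 °C, then chilled to 0 °C. GTP added to 0.4 mM final, then warmed to 30 °C. Assembly followed by turbidity at 350 nm. IC50 is the concentration halving the extent of assembly after 20 min.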

CNS carcinoma cell = assay: Cytotoxicity against human CNS cancer cells after 48 hrs by SRB assay; assay type: functional; details: for CC50: read-out: LC50 (the source's name); summary of the method: as §3
HeLa [18] = assay: Induction of apoptosis in human HeLa cells assessed as increase in caspase-3 activity at 50 to 250 nM after 24 hrs by Western blot analysis; assay type: functional, cell-based; summary of the method: as §4
Renal cancer cell line = assay: Cytotoxicity against human renal cancer cells after 48 hrs by SRB assay; assay type: functional; summary of the method: as §3
K562 [19] = assay: Cytotoxicity against human K562 cells after 16 hrs by SRB assay; details: K562, 16 h
HeLa [20] = assay: Cell cycle arrest in human HeLa cells assessed as reduction in accumulation of cells at G1 phase up to 1000 nM after 24 hrs by propidium iodide staining-based flow cytometric analysis; assay type: functional; summary of the method: as §1
NSCLC = assay: Cytotoxicity against human NSCLC cells after 48 hrs by SRB assay; assay type: functional; summary of the method: as §3
HeLa [21] = assay: Induction of apoptosis in human HeLa cells assessed as decrease in Bcl-2 levels at 50 to 250 nM after 24 hrs by Western blot analysis; assay type: functional, cell-based; summary of the method: as §4
Leukemia cell = assay: Cytotoxicity against human leukemia cells after 48 hrs by SRB assay; assay type: functional; summary of the method: as §3
A549 [22] = assay: Cell cycle arrest in human A549 cells assessed as reduction in accumulation of cells at S phase up to 600 nM after 24 hrs by propidium iodide staining-based flow cytometric analysis; assay type: functional; summary of the method: as §1
HeLa [23] = assay: Induction of apoptosis in human HeLa cells assessed as increase in caspase-9 activity at 50 to 250 nM after 24 hrs by Western blot analysis; assay type: functional, cell-based; summary of the method: as §4
[24] = Cytotoxicity against human PBL after 72 hrs by MTT assay; assay type: cell-based; details: peripheral blood lymphocytes (PBL)
Summary of the method: (§5)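 Lymphocytes from healthy donors were isolated on a Lymphoprep gradient and held overnight in RPMI-1640 with 10% FBS. Non-adherent cells were set at 5×10^5 cells/mL, either resting or stimulated with 2.5 μg/mL PHA. Cells were exposed to a range of compound concentrations for 72 h and viability read by MTT. GI50 is the mean ± SEM of three separate experiments.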

HeLa [25] = assay: Induction of mitochondrial membrane depolarization in human HeLa cells at 250 to 500 nM after 6 to 48 hrs by JC-1 staining-based assay; assay type: functional, cell-based; details: TDE = time-dependent effect
Summary of the method: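 HeLa cells treated at 250-500 nM for 6, 12, 24 or 48 h, then stained with JC-1. Percentage of cells with low mitochondrial membrane potential measured by flow cytometry. Mean ± SEM of three independent experiments.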

[26] = Cytotoxicity against human PHA-stimulated PBL after 72 hrs by MTT assay; assay type: cell-based; details: PHA-stimulated peripheral blood lymphocytes (PBL); summary of the method: as §5
A549 [27] = assay: Cell cycle arrest in human A549 cells assessed as reduction in accumulation of cells at G1 phase up to 600 nM after 24 hrs by propidium iodide staining-based flow cytometric analysis; assay type: functional; summary of the method: as §1

Question: Which results are given for `O=C1Nc2c(ccc3ccccc23)/C1=C\c1c(-c2cccnc2)nc2sccn12`?
Answer: Activity (HT-29 [1]): Dose-dependent effect; Activity (K562 [2]): 78%; Activity (HeLa [3]): Dose-dependent effect; inhibition (Tubulin (Bos taurus) [4]): 31%; GI50 (Prostatic carcinoma cell): 0.1 µM; TGI (Prostatic carcinoma cell): 11.1 µM; CC50 (Prostatic carcinoma cell; read-out: LC50 (the source's name)): 33.4 µM; GI50 (Breast carcinoma cell): 0.26 µM; LC50 (concentration killing 50% of cells) (Breast carcinoma cell): 70.8 µM; TGI (Breast carcinoma cell): 20.1 µM; Activity (HT-29 [5]): Active; Activity (K562 [6]): 64%; Activity (HeLa [7]): Active; Activity (HeLa [8]): Active; GI50 [9]: 0.15 µM; TGI [9]: 9.42 µM; CC50 [9]: 49 µM; GI50 (Ovarian carcinoma cell): 1.21 µM; LC50 (50% lethal concentration) (Ovarian carcinoma cell): 41.2 µM; TGI (Ovarian carcinoma cell): 12.3 µM; inhibition (Tubulin (Bos taurus) [10]): 56%; Activity (A549 [11]): Dose-dependent effect; Activity (HeLa [12]): Active; Activity (K562 [13]): 22%; GI50 (Melanoma cell line): 1.65 µM; TGI (Melanoma cell line): 17.6 µM; CC50 (Melanoma cell line): 66.5 µM; Activity (K562 [14]): Dose-dependent effect; Activity (HeLa [15]): Active; Activity (A549 [16]): Active; Activity (HT-29 [17]): Active; IC50 (Tubulin): 2.2 µM; GI50 (CNS carcinoma cell): 1.16 µM; TGI (CNS carcinoma cell): 13.9 µM; CC50 (CNS carcinoma cell): 47.5 µM; Activity (HeLa [18]): Active; GI50 (Renal cancer cell line): 1.24 µM; LC50 (50% lethal concentration) (Renal cancer cell line): 49.2 µM; TGI (Renal cancer cell line): 15.9 µM; IC50 (K562 [19]): 0.2 µM; Activity (HeLa [20]): Active; GI50 (NSCLC): 1.78 µM; LC50 (NSCLC): 61.7 µM; TGI (NSCLC): 16.2 µM; Activity (HeLa [21]): Active; GI50 (Leukemia cell): 0.11 µM; TGI (Leukemia cell): 46.4 µM; Activity (A549 [22]): Active; Activity (HeLa [23]): Active; GI50 at 72 h [24]: 3.1 µM; Activity (HeLa [25]): Tde; GI50 at 72 h [26]: 2.5 µM; Activity (A549 [27]): Active

Question: Which results are given for `COc1nc2sc(C)cn2c1C=C1C(=O)N(C)c2ccccc21`?
Answer: GI50 (Prostatic carcinoma cell): 12.6 µM; TGI (Prostatic carcinoma cell): 66.7 µM; GI50 (Breast carcinoma cell): 4.82 µM; TGI (Breast carcinoma cell): 58.2 µM; GI50 [9]: 4.05 µM; TGI [9]: 36.3 µM; CC50 [9]: 91.1 µM; GI50 (Ovarian carcinoma cell): 10.5 µM; LC50 (50% lethal concentration) (Ovarian carcinoma cell): 92.8 µM; TGI (Ovarian carcinoma cell): 67 µM; GI50 (Melanoma cell line): 8.08 µM; TGI (Melanoma cell line): 34.2 µM; CC50 (Melanoma cell line): 93.4 µM; GI50 (CNS carcinoma cell): 9.82 µM; TGI (CNS carcinoma cell): 42.4 µM; CC50 (CNS carcinoma cell): 97.3 µM; GI50 (Renal cancer cell line): 13.1 µM; TGI (Renal cancer cell line): 70.5 µM; GI50 (NSCLC): 9.5 µM; LC50 (NSCLC): 95.1 µM; TGI (NSCLC): 73.2 µM; GI50 (Leukemia cell): 4.35 µM; TGI (Leukemia cell): 74.2 µM
